ChEMBL document CHEMBL3525907, “Studies on the metabolism and biological activity of the epimers of sulindac” (Drug Metab Dispos, 2011)
The source made the active and inactive calls. No cut-off for these calls is given here.

How the values were obtained:
[1] = system: Liver; experiment: Drug metabolism in Sprague-Dawley rat liver treated with (R)-Sulindac at 2 mg, ip after 0.5 to 4 hrs by HPLC analysis; details: in vivo
[2] = system: Liver; experiment: Drug metabolism in Sprague-Dawley rat liver treated with (S)-Sulindac at 2 mg, ip after 0.5 to 4 hrs by HPLC analysis; details: in vivo
[3] = system: Zone of skin; experiment: Drug metabolism in Sprague-Dawley rat skin treated with (S)-Sulindac at 2 mg, ip after 0.5 to 4 hrs by HPLC analysis; details: in vivo
[4] = system: Plasma; experiment: Drug metabolism in Sprague-Dawley rat plasma treated with (S)-Sulindac at 2 mg, ip after 0.5 to 4 hrs by HPLC analysis; details: in vivo
[5] = system: Brain; experiment: Drug metabolism in Sprague-Dawley rat brain treated with (R)-Sulindac at 2 mg, ip after 0.5 to 4 hrs by HPLC analysis; details: in vivo
[6] = Retention time in rat plasma measured after 4 hrs ip injection of sulindac; format: physicochemical, organism-based; details: in vivo
[7] = system: Plasma; experiment: Drug metabolism in Sprague-Dawley rat plasma treated with (R)-Sulindac at 2 mg, ip after 0.5 to 4 hrs by HPLC analysis; details: in vivo
[8] = system: Zone of skin; experiment: Drug metabolism in Sprague-Dawley rat skin treated with (R)-Sulindac at 2 mg, ip after 0.5 to 4 hrs by HPLC analysis; details: in vivo
[9] = system: Brain; experiment: Drug metabolism in Sprague-Dawley rat brain treated with (S)-Sulindac at 2 mg, ip after 0.5 to 4 hrs by HPLC analysis; details: in vivo
[10] = biological target: Mitochondrial peptide methionine sulfoxide reductase (Rattus norvegicus, UniProt Q923M1); experiment: Drug metabolism in rat liver S100 fraction assessed as MSRA-mediated reduced product formation measured per mg of protein at 200 uM by HPLC analysis; format: ADME, tissue-based
[11] = biological target: Cytochrome P450 1B1 (Homo sapiens, UniProt Q16678); experiment: Drug metabolism assessed as human recombinant CYP1B1-mediated sulindac sulfone formation measured per pmol of protein at 200 uM after 90 mins by HPLC analysis; format: ADME; details: recombinant enzyme, 1.5 h
In short: (§1)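 Recombinant rat or human P450 Supersomes (some with cytochrome b5, variable reductase) incubated with (R)-sulindac at 500 μM or (S)-sulindac at 200 μM plus NADPH-regenerating system in 100 mM potassium phosphate pH 7.4 at 37°C, linear up to 90 min; acetonitrile stop; sulfone by C18 HPLC at 330 nm; ≥3 runs; pmol/pmol enzyme/h, mean ± S.E.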

[12] = biological target: Cytochrome P450 2C8 (Homo sapiens, UniProt P10632); experiment: Drug metabolism assessed as human recombinant CYP2C8-mediated sulindac sulfone formation measured per pmol of protein at 200 uM after 90 mins by HPLC analysis; format: ADME; details: recombinant enzyme, 1.5 h
In short: as §1

[13] = biological target: Cytochrome P450 1A1 (Rattus norvegicus, UniProt P00185); experiment: Drug metabolism assessed as rat recombinant CYP1A1-mediated sulindac sulfone formation measured per pmol of protein at 200 uM after 90 mins by HPLC analysis; format: ADME; details: recombinant enzyme, 1.5 h
In short: as §1

[14] = biological target: Cytochrome P450 1A2 (Rattus norvegicus, UniProt P04799); experiment: Drug metabolism assessed as rat recombinant CYP1A2-mediated sulindac sulfone formation measured per pmol of protein at 200 uM after 90 mins by HPLC analysis; format: ADME; details: recombinant enzyme, 1.5 h
In short: as §1

[15] = biological target: Cytochrome P450 2C9 (Homo sapiens, UniProt P11712); experiment: Drug metabolism assessed as human recombinant CYP2C9-mediated sulindac sulfone formation measured per pmol of protein at 200 uM after 90 mins by HPLC analysis; format: ADME; details: recombinant enzyme, 1.5 h
In short: as §1

[16] = system: A549; experiment: Potentiation of TBHP-induced cytotoxicity in human A549 cells at 500 uM incubated for 48 hrs prior to TBHP-challenge measured after 2 hrs; format: functional, cell-based
[17] = biological target: Cytochrome P450 1A2 (Homo sapiens, UniProt P05177); experiment: Drug metabolism assessed as human recombinant CYP1A2-mediated sulindac sulfone formation measured per pmol of protein at 200 uM after 90 mins by HPLC analysis; format: ADME; details: recombinant enzyme, 1.5 h
In short: as §1

[18] = biological target: Cytochrome P450 2C19 (Homo sapiens, UniProt P33261); experiment: Drug metabolism assessed as human recombinant CYP2C19-mediated sulindac sulfone formation measured per pmol of protein at 200 uM after 90 mins by HPLC analysis; format: ADME; details: recombinant enzyme, 1.5 h
In short: as §1

[19] = biological target: Cytochrome P450 2B1 (Rattus norvegicus, UniProt P00176); experiment: Drug metabolism assessed as rat recombinant CYP2B1-mediated sulindac sulfone formation measured per pmol of protein at 200 uM after 90 mins by HPLC analysis; format: ADME; details: recombinant enzyme, 1.5 h
In short: as §1

[20] = biological target: Cytochrome P450 3A2 (Rattus norvegicus, UniProt P05183); experiment: Drug metabolism assessed as rat recombinant CYP3A2-mediated sulindac sulfone formation measured per pmol of protein at 200 uM after 90 mins by HPLC analysis; format: ADME; details: recombinant enzyme, 1.5 h
In short: as §1

[21] = biological target: Cytochrome P450 2D6 (Homo sapiens, UniProt P10635); experiment: Drug metabolism assessed as human recombinant CYP2D6-mediated sulindac sulfone formation measured per pmol of protein at 200 uM after 90 mins by HPLC analysis; format: ADME; details: recombinant enzyme, 1.5 h
In short: as §1

[22] = system: MRC5; experiment: Cytoprotective activity in TBHP-induced human MRC5 cells at 500 uM incubated for 48 hrs prior to TBHP-challenge measured after 2 hrs; format: functional, cell-based
In short: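 Normal lung cells preincubated 48 h with 500 μM (R)- or (S)-sulindac or no drug, then challenged with TBHP; viability expressed as percent of cells not exposed to TBHP; mean and S.E. of five repeats; p < 0.05 versus no-drug controls.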

[23] = biological target: Cytochrome P450 3A4 (Homo sapiens, UniProt P08684); experiment: Drug metabolism assessed as human recombinant CYP3A4-mediated sulindac sulfone formation measured per pmol of protein at 200 uM after 90 mins by HPLC analysis; format: ADME; details: recombinant enzyme, 1.5 h
In short: as §1

[24] = system: Liver microsome; experiment: Drug metabolism in rat liver microsomes at 200 µM after 60 mins by HPLC analysis in presence of NADPH; details: 1 h

Cytochrome P450 2C19, sequence (P33261 whole entry): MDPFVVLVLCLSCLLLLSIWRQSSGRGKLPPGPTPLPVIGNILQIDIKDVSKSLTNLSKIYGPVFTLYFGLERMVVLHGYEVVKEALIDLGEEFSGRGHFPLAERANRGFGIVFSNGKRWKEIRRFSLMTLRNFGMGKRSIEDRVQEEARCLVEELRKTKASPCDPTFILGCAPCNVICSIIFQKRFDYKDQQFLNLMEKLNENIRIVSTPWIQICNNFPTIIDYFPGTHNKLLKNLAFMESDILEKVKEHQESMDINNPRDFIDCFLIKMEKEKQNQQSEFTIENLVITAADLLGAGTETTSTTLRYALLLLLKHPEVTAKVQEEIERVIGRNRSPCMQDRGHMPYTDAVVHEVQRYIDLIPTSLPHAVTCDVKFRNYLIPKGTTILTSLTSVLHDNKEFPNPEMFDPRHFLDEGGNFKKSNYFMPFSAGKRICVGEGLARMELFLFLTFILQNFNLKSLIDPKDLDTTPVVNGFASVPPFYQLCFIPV
Cytochrome P450 2C8, sequence (P10632 whole entry): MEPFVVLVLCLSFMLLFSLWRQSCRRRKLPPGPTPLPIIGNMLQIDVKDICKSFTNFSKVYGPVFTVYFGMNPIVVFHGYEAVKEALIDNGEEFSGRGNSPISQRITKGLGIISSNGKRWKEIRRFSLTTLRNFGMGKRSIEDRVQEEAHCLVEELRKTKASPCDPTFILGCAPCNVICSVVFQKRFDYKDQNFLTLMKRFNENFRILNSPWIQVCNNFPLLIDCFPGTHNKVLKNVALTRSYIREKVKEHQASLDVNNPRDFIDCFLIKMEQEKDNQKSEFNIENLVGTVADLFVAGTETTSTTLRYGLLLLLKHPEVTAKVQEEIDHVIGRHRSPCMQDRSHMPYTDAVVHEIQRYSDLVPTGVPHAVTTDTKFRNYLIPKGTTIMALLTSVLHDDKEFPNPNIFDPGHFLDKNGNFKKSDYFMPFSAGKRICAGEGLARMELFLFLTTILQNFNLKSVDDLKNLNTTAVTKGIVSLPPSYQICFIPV
Cytochrome P450 1B1, sequence (Q16678 whole entry): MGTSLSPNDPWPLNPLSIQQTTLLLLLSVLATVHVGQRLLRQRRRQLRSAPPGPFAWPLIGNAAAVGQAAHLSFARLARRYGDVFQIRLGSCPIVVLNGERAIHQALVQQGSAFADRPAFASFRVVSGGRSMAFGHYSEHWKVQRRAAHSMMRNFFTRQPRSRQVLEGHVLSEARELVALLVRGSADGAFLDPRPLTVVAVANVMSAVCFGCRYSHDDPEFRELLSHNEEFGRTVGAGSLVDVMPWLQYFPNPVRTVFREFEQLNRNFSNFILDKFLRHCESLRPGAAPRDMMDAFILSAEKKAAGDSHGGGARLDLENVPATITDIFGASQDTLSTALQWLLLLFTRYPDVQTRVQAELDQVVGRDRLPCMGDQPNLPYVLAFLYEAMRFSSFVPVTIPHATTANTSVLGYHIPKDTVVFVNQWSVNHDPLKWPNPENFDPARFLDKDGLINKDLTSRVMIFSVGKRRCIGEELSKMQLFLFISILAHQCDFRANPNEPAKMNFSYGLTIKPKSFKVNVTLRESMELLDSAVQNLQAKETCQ
Cytochrome P450 2B1, sequence (P00176 whole entry): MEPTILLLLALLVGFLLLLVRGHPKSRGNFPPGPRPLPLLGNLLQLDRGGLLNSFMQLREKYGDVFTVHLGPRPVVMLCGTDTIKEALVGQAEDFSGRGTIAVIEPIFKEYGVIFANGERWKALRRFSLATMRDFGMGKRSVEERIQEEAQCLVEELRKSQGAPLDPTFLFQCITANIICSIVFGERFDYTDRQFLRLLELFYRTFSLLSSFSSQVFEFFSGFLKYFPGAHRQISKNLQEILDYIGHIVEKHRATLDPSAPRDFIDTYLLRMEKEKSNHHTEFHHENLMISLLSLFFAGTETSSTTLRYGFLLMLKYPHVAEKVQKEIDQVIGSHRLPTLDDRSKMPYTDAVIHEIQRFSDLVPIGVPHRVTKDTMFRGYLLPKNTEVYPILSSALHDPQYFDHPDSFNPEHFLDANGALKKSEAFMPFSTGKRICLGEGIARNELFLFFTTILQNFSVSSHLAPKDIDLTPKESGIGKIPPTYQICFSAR
Cytochrome P450 1A2 (Rattus norvegicus, UniProt P04799), sequence (P04799 whole entry): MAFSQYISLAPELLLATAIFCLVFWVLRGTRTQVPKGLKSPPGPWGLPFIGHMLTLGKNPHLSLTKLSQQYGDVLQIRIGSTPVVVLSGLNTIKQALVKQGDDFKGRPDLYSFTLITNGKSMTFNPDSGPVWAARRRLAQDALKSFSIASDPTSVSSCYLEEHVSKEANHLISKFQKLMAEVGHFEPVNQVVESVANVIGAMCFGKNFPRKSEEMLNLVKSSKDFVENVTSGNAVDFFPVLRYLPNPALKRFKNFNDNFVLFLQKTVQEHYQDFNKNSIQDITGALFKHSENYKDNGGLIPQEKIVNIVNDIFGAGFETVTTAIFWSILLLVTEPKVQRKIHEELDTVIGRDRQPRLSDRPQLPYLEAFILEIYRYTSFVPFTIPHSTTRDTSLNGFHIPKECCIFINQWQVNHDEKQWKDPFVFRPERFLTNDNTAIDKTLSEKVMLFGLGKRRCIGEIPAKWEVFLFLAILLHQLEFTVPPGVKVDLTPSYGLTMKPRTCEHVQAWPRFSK
Cytochrome P450 1A1, sequence (P00185 whole entry): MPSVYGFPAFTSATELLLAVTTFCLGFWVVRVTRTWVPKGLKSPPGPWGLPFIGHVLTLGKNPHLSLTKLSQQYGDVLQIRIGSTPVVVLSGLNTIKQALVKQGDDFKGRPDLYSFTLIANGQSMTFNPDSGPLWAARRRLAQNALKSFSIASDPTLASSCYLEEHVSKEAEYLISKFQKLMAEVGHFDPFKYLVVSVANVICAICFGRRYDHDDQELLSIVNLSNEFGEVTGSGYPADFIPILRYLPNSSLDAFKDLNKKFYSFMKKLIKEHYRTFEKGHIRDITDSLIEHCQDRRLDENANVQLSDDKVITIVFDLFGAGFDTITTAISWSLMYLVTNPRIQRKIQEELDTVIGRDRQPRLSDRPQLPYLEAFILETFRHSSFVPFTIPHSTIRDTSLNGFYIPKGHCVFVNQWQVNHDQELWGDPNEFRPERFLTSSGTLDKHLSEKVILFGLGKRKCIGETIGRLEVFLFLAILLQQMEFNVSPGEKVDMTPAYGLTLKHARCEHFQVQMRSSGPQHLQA
Cytochrome P450 2D6, sequence (P10635 whole entry): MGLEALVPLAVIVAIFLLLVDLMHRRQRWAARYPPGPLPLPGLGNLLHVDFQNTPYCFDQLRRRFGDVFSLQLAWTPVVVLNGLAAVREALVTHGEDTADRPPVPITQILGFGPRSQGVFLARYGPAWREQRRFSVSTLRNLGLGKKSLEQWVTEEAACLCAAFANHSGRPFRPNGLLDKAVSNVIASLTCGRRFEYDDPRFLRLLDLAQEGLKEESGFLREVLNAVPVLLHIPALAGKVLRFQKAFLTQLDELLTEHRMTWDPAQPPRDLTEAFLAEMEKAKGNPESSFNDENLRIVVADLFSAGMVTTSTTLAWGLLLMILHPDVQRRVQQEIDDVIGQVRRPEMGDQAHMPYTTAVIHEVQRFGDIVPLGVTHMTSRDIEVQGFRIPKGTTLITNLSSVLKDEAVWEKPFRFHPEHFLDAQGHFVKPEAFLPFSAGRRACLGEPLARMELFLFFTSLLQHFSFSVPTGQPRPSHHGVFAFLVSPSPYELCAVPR
Cytochrome P450 3A2, sequence (P05183 whole entry): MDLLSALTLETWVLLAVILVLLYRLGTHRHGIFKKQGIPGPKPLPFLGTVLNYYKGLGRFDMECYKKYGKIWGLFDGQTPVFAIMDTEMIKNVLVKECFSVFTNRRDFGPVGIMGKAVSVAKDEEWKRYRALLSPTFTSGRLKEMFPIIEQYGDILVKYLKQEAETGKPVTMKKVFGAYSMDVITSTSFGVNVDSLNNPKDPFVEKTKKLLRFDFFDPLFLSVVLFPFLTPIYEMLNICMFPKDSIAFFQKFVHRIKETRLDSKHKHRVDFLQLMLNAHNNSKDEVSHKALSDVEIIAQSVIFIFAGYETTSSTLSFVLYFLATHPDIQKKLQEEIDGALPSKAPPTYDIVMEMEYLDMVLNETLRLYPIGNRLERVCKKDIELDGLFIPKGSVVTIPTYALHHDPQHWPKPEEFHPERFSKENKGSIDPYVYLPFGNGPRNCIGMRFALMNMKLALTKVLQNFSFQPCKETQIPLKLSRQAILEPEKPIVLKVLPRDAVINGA
Cytochrome P450 3A4, sequence (P08684 whole entry): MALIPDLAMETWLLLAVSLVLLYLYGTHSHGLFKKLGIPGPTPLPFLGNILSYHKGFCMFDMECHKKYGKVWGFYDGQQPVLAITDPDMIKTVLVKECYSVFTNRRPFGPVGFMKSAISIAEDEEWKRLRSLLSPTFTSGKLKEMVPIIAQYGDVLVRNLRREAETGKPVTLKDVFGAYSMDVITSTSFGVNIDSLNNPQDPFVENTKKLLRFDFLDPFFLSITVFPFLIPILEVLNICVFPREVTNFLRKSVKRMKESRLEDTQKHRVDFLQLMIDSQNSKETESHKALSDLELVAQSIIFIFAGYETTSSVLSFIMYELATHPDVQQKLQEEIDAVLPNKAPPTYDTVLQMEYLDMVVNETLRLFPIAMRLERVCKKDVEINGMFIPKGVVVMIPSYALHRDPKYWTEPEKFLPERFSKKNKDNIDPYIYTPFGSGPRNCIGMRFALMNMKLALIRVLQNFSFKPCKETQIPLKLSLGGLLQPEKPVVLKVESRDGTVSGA
Mitochondrial peptide methionine sulfoxide reductase, sequence (Q923M1 whole entry): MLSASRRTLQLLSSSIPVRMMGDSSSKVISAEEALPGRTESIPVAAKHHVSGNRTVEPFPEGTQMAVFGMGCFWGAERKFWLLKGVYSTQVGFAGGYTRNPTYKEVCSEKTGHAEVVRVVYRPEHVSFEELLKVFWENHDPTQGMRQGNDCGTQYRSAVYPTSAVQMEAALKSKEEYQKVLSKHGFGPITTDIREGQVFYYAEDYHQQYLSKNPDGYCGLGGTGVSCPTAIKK

Row | Compound | Drug metabolism [1] | Drug metabolism [2] | Drug metabolism [3] | Drug metabolism [4] | Drug metabolism [5] | Retention_time [6] | Drug metabolism [7] | Drug metabolism [8] | Drug metabolism [9] | other results
1 | CSc1ccc(/C=C2/C(C)=C(CC(=O)O)c3cc(F)ccc32)cc1 [SULINDAC SULFIDE] | metabolite_detected | metabolite_detected | metabolite_detected | metabolite_detected | metabolite_detected | 7.1 min | metabolite_detected | metabolite_detected | metabolite_detected | 
2 | CC1=C(CC(=O)O)c2cc(F)ccc2/C1=C\c1ccc([S@+](C)[O-])cc1 |  |  |  |  |  |  |  |  |  | Drug metabolism [10]: metabolite_detected; Drug metabolism [11]: 0 pmol/h; Drug metabolism [12]: metabolite_not_detected; Drug metabolism [13]: 22 pmol/h; Drug metabolism [14]: 24 pmol/h; Drug metabolism [15]: metabolite_not_detected; Activity [16]: Active; Drug metabolism [17]: 34 pmol/h; Drug metabolism [18]: metabolite_not_detected; Drug metabolism [19]: metabolite_not_detected; Drug metabolism [20]: metabolite_not_detected; Drug metabolism [21]: metabolite_not_detected; Activity [22]: Active; Drug metabolism [23]: 29 pmol/h
3 | CC1=C(CC(=O)O)c2cc(F)ccc2/C1=C\c1ccc(S(C)(=O)=O)cc1 [EXISULIND] | metabolite_detected | metabolite_detected | metabolite_detected | metabolite_detected | metabolite_detected | 1.5 min | metabolite_detected | metabolite_detected | metabolite_detected | Drug metabolism [24]: metabolite_detected
